Data published in ChEMBL document CHEMBL1138136, “Aplysamine-1 and related analogs as histamine H3 receptor antagonists” (Bioorg Med Chem Lett, 2006).

Key:
Histamine H3 receptor [1] = biological target: T1, Histamine H3 receptor (Homo sapiens, UniProt Q9Y5N1); assay: Displacement of N-[3H]methylhistamine from human histamine H3 receptor expressed in SK-N-MC cells; type: cell-based
Histamine H3 receptor [2] = biological target: Histamine H3 receptor (Rattus norvegicus, UniProt Q9QYN8); assay: Displacement of N-[3H]methylhistamine from rat histamine H3 receptor in rat cortical hemispheres
Histamine H3 receptor [3] = biological target: T1, Histamine H3 receptor; assay: Activity against human histamine H3 receptor by histamine induced inhibition of forskolin stimulated cAMP accumulation in SK-N-MC cells; type: functional, cell-based; details: read-out: pA2 (converted)
Summary of the method: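 SK-N-MC cells overexpressing human H3 receptor; antagonist-induced rightward shifts of histamine dose–response curves for inhibition of forskolin-stimulated cAMP accumulation measured. pA2 obtained by Schild regression analysis.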

Sequence of Histamine H3 receptor (Rattus norvegicus, UniProt Q9QYN8) (Q9QYN8 whole entry): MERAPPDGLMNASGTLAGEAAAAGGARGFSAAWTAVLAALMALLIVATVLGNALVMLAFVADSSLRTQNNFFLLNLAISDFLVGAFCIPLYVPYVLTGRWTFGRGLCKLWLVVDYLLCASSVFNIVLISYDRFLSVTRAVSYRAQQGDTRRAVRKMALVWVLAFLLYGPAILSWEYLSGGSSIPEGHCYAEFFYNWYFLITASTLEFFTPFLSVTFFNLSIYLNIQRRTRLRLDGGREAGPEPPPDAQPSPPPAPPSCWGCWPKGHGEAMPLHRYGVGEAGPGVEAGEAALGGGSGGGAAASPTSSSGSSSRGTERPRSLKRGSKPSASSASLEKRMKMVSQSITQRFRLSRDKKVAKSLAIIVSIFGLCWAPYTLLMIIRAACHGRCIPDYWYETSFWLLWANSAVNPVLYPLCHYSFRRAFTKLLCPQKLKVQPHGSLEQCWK
T1 sequence (Q9Y5N1 whole entry): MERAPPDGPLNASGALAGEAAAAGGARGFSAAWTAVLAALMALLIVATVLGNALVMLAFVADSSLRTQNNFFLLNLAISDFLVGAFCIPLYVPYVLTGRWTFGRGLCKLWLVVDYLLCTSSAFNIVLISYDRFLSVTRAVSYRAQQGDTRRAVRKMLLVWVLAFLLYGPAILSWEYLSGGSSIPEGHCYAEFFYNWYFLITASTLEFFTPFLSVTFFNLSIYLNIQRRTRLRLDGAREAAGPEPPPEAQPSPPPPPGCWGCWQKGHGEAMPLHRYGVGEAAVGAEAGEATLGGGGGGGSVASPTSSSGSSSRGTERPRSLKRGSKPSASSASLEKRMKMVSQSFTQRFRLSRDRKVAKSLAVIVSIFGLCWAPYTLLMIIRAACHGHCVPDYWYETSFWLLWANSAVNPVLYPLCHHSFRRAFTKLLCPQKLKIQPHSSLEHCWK

SMILES | Ki (Histamine H3 receptor [1]) [nM] | Ki (Histamine H3 receptor [2]) [nM] | Kb (Histamine H3 receptor [3]) [nM]
Brc1cc(CN2CCCCC2)cc(Br)c1OCCCN1CCCCC1 | 8 | 57 | 7.24
CN(C)CCCOc1ccc(CN(C)C)cc1 | 18 | 255 | 
CN(C)CCOc1ccc(CCN(C)C)cc1 | 40 | 345 | 
CN(C)CCCOc1c(Br)cc(CN(C)C)cc1Br | 36 | 319 | 
CN(C)CCCOc1ccc(CCN(C)C)cc1 | 6 | 89 | 17
CN(C)CCc1ccc(OCCCN2CCCCC2)cc1 | 0.5 | 5 | 0.501
CN(C)CCCOc1ccc(CN2CCCCC2)cc1 | 3 | 45 | 9.33
CN(C)CCc1ccc(OCCN2CCCCC2)cc1 | 14 | 50 | 
CCCCN(CCCC)CCCOc1ccc(-c2cn3c(C)cccc3n2)cc1 | 4000 |  | 
CN(C)CCCOc1c(Br)cc(CCN(C)C)cc1Br [APLYSAMINE] |  | 249 | 
c1cc(OCCCN2CCCCC2)ccc1CN1CCCCC1 [JNJ-5207852] |  | 1 | 
